≈ marks a conversion by molar mass, not a printed value.
What was measured:
Enterobacter [1] = assay: Antimicrobial activity against Enterobacter isolates producing extended-spectrum beta-lactamase assessed as percent resistant isolates by disk diffusion method
Enterobacter [2] = assay: Antimicrobial activity against Enterobacter isolates producing extended-spectrum beta-lactamase CTX-M-9 by agar dilution method; assay type: functional
In short: (§1)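 Enterobacterial clinical isolates on Mueller-Hinton agar. Agar dilution with an inoculum of 10⁴ CFU per spot gave MICs of selected β-lactams. β-lactams were tested alone or with a fixed level of clavulanic acid (4 μg/ml) or tazobactam (4 μg/ml).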

Enterobacter [3] = assay: Antimicrobial activity against Enterobacter isolates producing extended-spectrum beta-lactamase TEM-ES by agar dilution method; assay type: functional
In short: as §1

Enterobacter [4] = assay: Antimicrobial activity against Enterobacter isolates producing extended-spectrum beta-lactamase CTX-M-15 by agar dilution method; assay type: functional
In short: as §1

Enterobacter [5] = assay: Antimicrobial activity against Enterobacter isolates producing extended-spectrum beta-lactamase SHV-ES by agar dilution method; assay type: functional
In short: as §1

Enterobacter [6] = assay: Antimicrobial activity against Enterobacter isolates producing extended-spectrum beta-lactamase CTX-M-14 by agar dilution method; assay type: functional
In short: as §1

Enterobacter [7] = assay: Antimicrobial activity against Enterobacter isolates producing extended-spectrum beta-lactamase CTX-M-2 by agar dilution method; assay type: functional
In short: as §1

Enterobacter [8] = assay: Antimicrobial activity against Enterobacter isolates producing extended-spectrum beta-lactamase CTX-M-1 by agar dilution method; assay type: functional
In short: as §1

Structure (SMILES) | Activity (Enterobacter [1]) [%] | MIC (Enterobacter [2]) [µg/mL] | MIC (Enterobacter [3]) [µg/mL] | MIC (Enterobacter [4]) [µg/mL] | MIC (Enterobacter [5]) [µg/mL] | MIC (Enterobacter [6]) [µg/mL] | MIC (Enterobacter [7]) [µg/mL] | MIC (Enterobacter [8]) [µg/mL]
NCC[C@H](O)C(=O)N[C@@H]1C[C@H](N)[C@@H](O[C@H]2O[C@H](CN)[C@@H](O)[C@H](O)[C@H]2O)[C@H](O)[C@H]1O[C@H]1O[C@H](CO)[C@@H](O)[C@H](N)[C@H]1O [AMIKACIN] | 2 | – | – | – | – | – | – | –
CC1(C)S[C@@H]2[C@H](NC(=O)[C@H](N)c3ccc(O)cc3)C(=O)N2[C@H]1C(=O)O [AMOXICILLIN] | – | > 256 | > 256 | > 256 | > 256 | > 256 | > 256 | > 256
C[C@H]1[C@H](NC(=O)/C(=N\OC(C)(C)C(=O)O)c2csc(N)n2)C(=O)N1S(=O)(=O)O [AZTREONAM] | – | 2 (≈ 4.59 µM) | 2 (≈ 4.59 µM) | 2 (≈ 4.59 µM) | 2 (≈ 4.59 µM) | 2 (≈ 4.59 µM) | 16 (≈ 36.7 µM) | 64 (≈ 147 µM)
CO/N=C(\C(=O)N[C@@H]1C(=O)N2C(C(=O)[O-])=C(C[N+]3(C)CCCC3)CS[C@H]12)c1csc(N)n1 [CEFEPIME] | – | 2 (≈ 4.16 µM) | 0.25 (≈ 0.52 µM) | 8 (≈ 16.6 µM) | 0.25 (≈ 0.52 µM) | 2 (≈ 4.16 µM) | 16 (≈ 33.3 µM) | 32 (≈ 66.6 µM)
CO/N=C(\C(=O)N[C@@H]1C(=O)N2C(C(=O)O)=C(COC(C)=O)CS[C@H]12)c1csc(N)n1 [CEFOTAXIME] | – | 32 (≈ 70.3 µM) | 0.12 (≈ 0.263 µM) | 128 (≈ 281 µM) | 2 (≈ 4.39 µM) | 32 (≈ 70.3 µM) | 128 (≈ 281 µM) | > 256
CO[C@@]1(NC(=O)Cc2cccs2)C(=O)N2C(C(=O)O)=C(COC(N)=O)CS[C@@H]21 [CEFOXITIN] | – | 8 (≈ 18.7 µM) | 4 (≈ 9.36 µM) | 4 (≈ 9.36 µM) | 4 (≈ 9.36 µM) | 4 (≈ 9.36 µM) | 4 (≈ 9.36 µM) | 8 (≈ 18.7 µM)
CC(C)(O/N=C(\C(=O)N[C@@H]1C(=O)N2C(C(=O)[O-])=C(C[n+]3ccccc3)CS[C@H]12)c1csc(N)n1)C(=O)O [CEFTAZIDIME] | – | 1 (≈ 1.83 µM) | 4 (≈ 7.32 µM) | 1 (≈ 1.83 µM) | 0.25 (≈ 0.457 µM) | 0.5 (≈ 0.915 µM) | 1 (≈ 1.83 µM) | 4 (≈ 7.32 µM)
CC(=O)OCC1=C(C(=O)O)N2C(=O)[C@@H](NC(=O)Cc3cccs3)[C@H]2SC1 [CEPHALOTHIN] | – | > 256 | > 256 | > 256 | > 256 | > 256 | > 256 | > 256
O=C(N[C@H](CO)[C@H](O)c1ccc([N+](=O)[O-])cc1)C(Cl)Cl [CHLORAMPHENICOL] | 30 | – | – | – | – | – | – | –
O=C(O)c1cn(C2CC2)c2cc(N3CCNCC3)c(F)cc2c1=O [CIPROFLOXACIN] | 50 | – | – | – | – | – | – | –
C[C@@H](O)[C@H]1C(=O)N2C(C(=O)O)=C(S[C@@H]3CN[C@H](C(=O)Nc4cccc(C(=O)O)c4)C3)[C@H](C)[C@H]12 [ERTAPENEM] | – | 0.06 (≈ 0.126 µM) | 0.06 (≈ 0.126 µM) | 0.003 (≈ 0.00631 µM) | 0.06 (≈ 0.126 µM) | 0.003 (≈ 0.00631 µM) | 0.06 (≈ 0.126 µM) | 0.12 (≈ 0.252 µM)
C[C@@H](O)[C@H]1C(=O)N2C(C(=O)O)=C(SCCNC=N)C[C@H]12 [IMIPENEM ANHYDROUS] | – | 0.25 (≈ 0.835 µM) | 0.25 (≈ 0.835 µM) | 0.25 (≈ 0.835 µM) | 0.25 (≈ 0.835 µM) | 0.25 (≈ 0.835 µM) | 0.25 (≈ 0.835 µM) | 0.25 (≈ 0.835 µM)
CCN1CCN(C(=O)N[C@@H](C(=O)N[C@@H]2C(=O)N3[C@@H]2SC(C)(C)[C@@H]3C(=O)O)c2ccccc2)C(=O)C1=O [PIPERACILLIN] | – | 64 (≈ 124 µM) | 32 (≈ 61.8 µM) | 128 (≈ 247 µM) | 32 (≈ 61.8 µM) | 32 (≈ 61.8 µM) | 128 (≈ 247 µM) | > 256
CC1(C)S[C@@H]2[C@H](NC(=O)[C@H](C(=O)O)c3ccsc3)C(=O)N2[C@H]1C(=O)O [TICARCILLIN] | – | > 256 | > 256 | > 256 | > 256 | > 256 | > 256 | > 256
